Source: ChEMBL document CHEMBL3734686, “Synthesis, Photophysical Properties, and Biological Evaluation of trans-Bisthioglycosylated Tetrakis(fluorophenyl)chlorin for Photodynamic Therapy” (J Med Chem, 2015)
Active and inactive are the calls of the source.

Columns and labels:
[1] = Drug uptake in BALB/c mouse large intestine implanted with mouse 4T1 cells assessed per gram of tissue at 0.18 mg/kg, ip after 72 hrs by HPLC-based fluorescence analysis; format: ADME, organism-based; settings: in vivo
How it was run: (§1)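 Female BALB/c mice bearing 4T1 thigh tumours received an i.p. dose in ethanol/PEG400/H2O (2/3/5) with 0.1% DMSO, or in saline, and were kept dark until killed. Tissues were weighed (100 mg), homogenised in CH3OH/DMSO/H2O (32/8/1) and centrifuged twice at 2300×g at 4°C. Supernatants were analysed by HPLC with fluorescence detection (λex 404/λem 654 nm or λex 400/λem 666 nm). n = 3 per time point.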

Spleen = assay: Drug uptake in BALB/c mouse spleen implanted with mouse 4T1 cells assessed per gram of tissue at 0.18 mg/kg, ip after 72 hrs by HPLC-based fluorescence analysis; format: ADME, organism-based; settings: in vivo
How it was run: (§2)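 Female BALB/c mice with 4T1 cells (1 × 10^6 in HBSS) implanted in left rear thigh; single i.p. dose, 7 in ethanol/PEG400/H2O (2/3/5) with 0.1% DMSO, mono-L-aspartyl chlorin e6 in saline; kept dark until sacrifice. Tissues washed, frozen, homogenized in CH3OH/DMSO/H2O (32/8/1), centrifuged 2300×g; supernatant analysed by HPLC with fluorescence detection; three animals per time point.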

4T1 [2] = assay: Antiangiogenic activity against mouse 4T1 cells implanted in BALB/c mouse at 0.045 mg/kg, ip administered for 48 hrs followed by irradiation at 48 J/cm2 measured after 6 days by hematoxylin/eosin-staining based microscopic analysis; format: functional, organism-based
How it was run: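 4T1 cells (1 × 10^6 in HBSS) were implanted in the left rear thigh of female BALB/c mice. At 48 h after i.p. dosing at 31.25 nmol·kg−1 in ethanol/PEG400/H2O (2/3/5) with 0.1% DMSO, the tumour was irradiated with a 100-W halogen lamp (λ > 500 nm, 48 J·cm−2). Skin with tumour was taken 6 days later, fixed in 4% paraformaldehyde, paraffin-embedded, cut into 7-µm sections, H&E-stained and examined by light microscopy.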

4T1 [3] = assay: Antitumor activity against mouse 4T1 cells implanted in BALB/c mouse at 0.045 mg/kg, ip assessed as tumor growth inhibition administered for 48 hrs followed by irradiation at 40 mW/cm2 measured after 7 days; format: functional, organism-based
How it was run: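 Female BALB/c mice carried 4T1 thigh tumours (1 × 10^6 cells) of 50–60 mm3. They were dosed i.p. at 250–31.25 nmol·kg−1 in ethanol/PEG400/H2O (2/3/5) containing 0.1% DMSO and kept dark. At 48 h the tumour was irradiated with a 100-W halogen lamp at 40 mW·cm−2 for 20.1 min. Tumour size was measured daily by caliper as length × width²/2 and normalised to day 0.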

[4] = Induction of reactive oxygen generation assessed as quantum yield of singlet oxygen generation in O2 saturated D2O containing 0.1% DMSO by spectrometry; format: physicochemical
How it was run: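 Photosensitizer in D2O with 0.1% DMSO, absorbance set to 0.4 at its excitation wavelength, oxygen-purged 1 min; singlet-oxygen luminescence recorded with NIR photomultiplier cooled to 193 K; TPPS as reference.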

[5] = Induction of reactive oxygen generation assessed as quantum yield of hydroxyl radical generation in O2 saturated PBS containing 1% DMSO under photoirradiation by spectrometry relative to control hematoporphyrin; format: physicochemical; settings: buffer
How it was run: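 Photosensitizer (1.00 µM) with HPF (2.00 µM) in PBS containing 1% DMSO, oxygenated 1 min, irradiated with 100-W halogen lamp through λ>500 nm cutoff filter at 37°C; hematoporphyrin as reference.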

HeLa = assay: Photocytotoxicity against human HeLa cells assessed as cell survival preincubated for 24 hrs followed by irradiation at 16 J/cm2 measured at 24 hrs by WST-8 assay; format: functional, cell-based; settings: light or radiation study
How it was run: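 Cells (5 × 10^3/well) in DMEM with 10% FCS, 24 h at 37°C, 5% CO2; photosensitizer 1–50000 nM (1% DMSO final) for 24 h, washed, fresh medium. Irradiated with 100-W halogen lamp through λ>500 nm or λ>600 nm cutoff filter to 16 J·cm−2; WST-8 absorbance at 450 nm 24 h later, survival normalized to no-drug wells.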

Lung = assay: Drug uptake in BALB/c mouse lung implanted with mouse 4T1 cells assessed per gram of tissue at 0.18 mg/kg, ip after 6 hrs by HPLC-based fluorescence analysis; format: ADME, organism-based; settings: in vivo; how it was run: as §1
Liver [6] = assay: Drug uptake in BALB/c mouse liver implanted with mouse 4T1 cells assessed per gram of tissue at 0.18 mg/kg, ip after 6 hrs by HPLC-based fluorescence analysis; format: ADME, organism-based; settings: in vivo; how it was run: as §1
[7] = Drug uptake in BALB/c mouse large intestine implanted with mouse 4T1 cells assessed per gram of tissue at 0.18 mg/kg, ip after 6 hrs by HPLC-based fluorescence analysis; format: ADME, organism-based; settings: in vivo; how it was run: as §1
4T1 [8] = assay: Drug uptake in mouse 4T1 cells implanted in BALB/c mouse assessed per gram of tissue at 0.18 mg/kg, ip after 6 hrs by HPLC-based fluorescence analysis; format: ADME, organism-based; settings: in vivo; how it was run: as §2
Muscle tissue [9] = assay: Drug uptake in BALB/c mouse muscle implanted with mouse 4T1 cells assessed per gram of tissue at 0.18 mg/kg, ip after 12 hrs by HPLC-based fluorescence analysis; format: ADME, organism-based; settings: in vivo; how it was run: as §1
Heart = assay: Drug uptake in BALB/c mouse heart implanted with mouse 4T1 cells assessed per gram of tissue at 0.18 mg/kg, ip after 24 hrs by HPLC-based fluorescence analysis; format: ADME, organism-based; settings: in vivo; how it was run: as §1
Liver [10] = assay: Drug uptake in BALB/c mouse liver implanted with mouse 4T1 cells assessed per gram of tissue at 0.18 mg/kg, ip after 24 hrs by HPLC-based fluorescence analysis; format: ADME, organism-based; settings: in vivo; how it was run: as §1
Urinary bladder [11] = assay: Drug uptake in BALB/c mouse bladder implanted with mouse 4T1 cells assessed per gram of tissue at 0.18 mg/kg, ip after 24 hrs by HPLC-based fluorescence analysis; format: ADME, organism-based; settings: in vivo; how it was run: as §1
Muscle tissue [12] = assay: Drug uptake in BALB/c mouse muscle implanted with mouse 4T1 cells assessed per gram of tissue at 0.18 mg/kg, ip after 24 hrs by HPLC-based fluorescence analysis; format: ADME, organism-based; settings: in vivo; how it was run: as §1
4T1 [13] = assay: Drug uptake in mouse 4T1 cells implanted in BALB/c mouse assessed per gram of tissue at 0.18 mg/kg, ip after 24 hrs by HPLC-based fluorescence analysis; format: ADME, organism-based; settings: in vivo; how it was run: as §2
Stomach = assay: Drug uptake in BALB/c mouse stomach implanted with mouse 4T1 cells assessed per gram of tissue at 0.18 mg/kg, ip after 48 hrs by HPLC-based fluorescence analysis; format: ADME, organism-based; settings: in vivo; how it was run: as §2
[14] = Drug uptake in BALB/c mouse small intestine implanted with mouse 4T1 cells assessed per gram of tissue at 0.18 mg/kg, ip after 48 hrs by HPLC-based fluorescence analysis; format: ADME, organism-based; settings: in vivo; how it was run: as §2
Urinary bladder [15] = assay: Drug uptake in BALB/c mouse bladder implanted with mouse 4T1 cells assessed per gram of tissue at 0.18 mg/kg, ip after 48 hrs by HPLC-based fluorescence analysis; format: ADME, organism-based; settings: in vivo; how it was run: as §1
[16] = Drug uptake in BALB/c mouse small intestine implanted with mouse 4T1 cells assessed per gram of tissue at 0.18 mg/kg, ip after 72 hrs by HPLC-based fluorescence analysis; format: ADME, organism-based; settings: in vivo; how it was run: as §2

**Q.** For CN1CC2C3=N/C(=C(/c4c(F)c(F)c(S[C@@H]5O[C@H](CO)[C@@H](O)[C@H](O)[C@H]5O)c(F)c4F)C4=N/C(=C(/c5c(F)c(F)c(F)c(F)c5F)c5ccc([nH]5)/C(c5c(F)c(F)c(S[C@@H]6O[C@H](CO)[C@@H](O)[C@H](O)[C@H]6O)c(F)c5F)=C5/C=CC(=N5)C3c3c(F)c(F)c(F)c(F)c3F)C=C4)C2C1 (stereo partly specified), which Drug uptake [1] is on record?
**A.** Its Drug uptake is 7 ng/g.

**Q.** And the Drug uptake (Spleen)?
**A.** Its Drug uptake is 8 ng.

**Q.** And the Activity (4T1 [2])?
**A.** The Activity was “Active”.

**Q.** And the Activity (4T1 [3])?
**A.** Its Activity is “Active”.

**Q.** And the Activity [4]?
**A.** Its Activity is 0.25.

**Q.** And the Ratio [5]?
**A.** Its Ratio is 1.2.

**Q.** What about the EC50 (HeLa) of the same compound?
**A.** Its EC50 is 0.5 nM.

**Q.** What about the Drug uptake (Lung) of the same compound?
**A.** The Drug uptake was 70 ng/g.

**Q.** And the Drug uptake (Liver [6])?
**A.** Its Drug uptake is 109 ng/g.

**Q.** And the Drug uptake [7]?
**A.** Its Drug uptake is 80 ng.

**Q.** And the Drug uptake (4T1 [8])?
**A.** Its Drug uptake is 5 ng.

**Q.** And the Drug uptake (Muscle tissue [9])?
**A.** The Drug uptake was 4 ng.

**Q.** And the Drug uptake (Heart)?
**A.** The Drug uptake was 6.1 ng/g.

**Q.** What about the Drug uptake (Liver [10]) of the same compound?
**A.** The Drug uptake was 60 ng.

**Q.** And the Drug uptake (Urinary bladder [11])?
**A.** The Drug uptake was 77 ng.

**Q.** And the Drug uptake (Muscle tissue [12])?
**A.** The Drug uptake was 1.2 ng.

**Q.** What about the Drug uptake (4T1 [13]) of the same compound?
**A.** Its Drug uptake is 3 ng.

**Q.** And the Drug uptake (Stomach)?
**A.** Its Drug uptake is 6 ng.

**Q.** And the Drug uptake [14]?
**A.** The Drug uptake was 9.5 ng/g.

**Q.** And the Drug uptake (Urinary bladder [15])?
**A.** Its Drug uptake is 3 ng/g.

**Q.** And the Drug uptake [16]?
**A.** Its Drug uptake is 9.8 ng/g.
